Source: article PMC5393272 (Nature chemical biology, 2016)

Key:
[1] = system: PC9 cells; test: Senescence assessment; assay type: cell-based; conditions: PC9, NGI-1 for 5 days; emission 575 nm; p<.05
Summary of the method: (§1)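 PC9 and A549 cells, untreated or given 10 μM test compound, were fixed in 70% ethanol and stained with DAPI for 30 min. Flow cytometry used 532 nm and 405 nm lasers; autofluorescence emission at 575 nm was read after DAPI gating; n = 4.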

[2] = system: A549 cells; test: Senescence assessment, A549; assay type: cell-based; conditions: A549, NGI-1 for 5 days
Summary of the method: as §1

[3] = system: H3225; test: Cell cycle distribution by flow cytometry, H3225; assay type: cell-based; conditions: H3225, NGI-1 24 h; control 55%; p<.05
Summary of the method: (§2)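 Cells were treated with test compound (24 h stated for PC9 and A549). 1 × 10^6 cells were washed in ice-cold PBS, fixed overnight in ice-cold 70% ethanol at −20°C, then stained in Guava Cell Cycle Reagent for 30 min at room temperature. Analysis was on an LSRII cytometer, gating normal FSC/SSC and excluding doublets by FSC-A vs FSC-H. About 30,000 cells per run; mean of 3 independent assays; two-tailed t-tests.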

[4] = system: EGFR; test: Western blot of EGFR N-linked glycosylation in lung adenocarcinoma cells; assay type: cell-based; conditions: 10μM NGI-1, 24h; residual glycosylation remains
[5] = system: KD mutant EGFR; test: EGFR phosphorylation western blot in PC9 cells; assay type: cell-based; conditions: 10μM NGI-1, 1 day
Summary of the method: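 PC9 cells (with A549 for comparison) were treated with 10 μM test compound for 24 h. Lysates were western blotted for EGFR phospho-Y1173, and glycoform gel-mobility shifts were noted.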

[6] = system: A549 cells; test: Apoptosis assessment, A549; assay type: cell-based
[7] = biological target: STT3B (Homo sapiens, UniProt Q8TCJ2); test: 35S metabolic labeling of SHBG glycosylation; assay type: cell-based
Summary of the method: (§3)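 HeLa cells transfected with pSAP or SHBG vectors, given 10 μM test compound and metabolically labelled with 35S. Glycoforms were scored and reported as the average number of glycans per sample, with endoglycosidase H-treated controls. Runs were compared with siRNA knockdown of STT3A or STT3B against non-coding siRNA. Dose-response was run on pSAP and SHBG expressed in HEK293 cells.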

[8] = system: H2444 cells; test: Cell cycle distribution by flow cytometry, H2444; assay type: cell-based; conditions: H2444, NGI-1
Summary of the method: as §2

[9] = system: A549 cell line; test: MTT proliferation assay, A549; assay type: cell-based
Summary of the method: (§4)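 NSCLC cells (2×10^3 per well, triplicate wells) were grown in 10% serum medium with 10 μM test compound or 1 μM tunicamycin; medium and inhibitor were renewed every 48 h. MTT was added 4 h before reading absorbance at 570 nm on days 0, 3 and 5. Mean ± s.d., n = 3; two-tailed t-tests.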

[10] = system: H1581 cell line; test: MTT proliferation assay, H1581; assay type: cell-based; conditions: H1581 (FGFR1-dependent), 10μM NGI-1, 5 d
Summary of the method: as §4

[11] = system: OST; test: Cell free pSAP glycosylation with canine pancreas microsomes; assay type: biochemical; conditions: in vitro translation of pSAP mRNA, 60 min
[12] = system: HCC-827; test: Proliferation assay, HCC-827; assay type: cell-based; conditions: HCC-827 (EGFR KD mutation), NGI-1
[13] = system: luciferase N-linked glycosylation in D54 ER-LucT cells; test: Western blot of luciferase N-linked glycosylation in NGI-1 treated cell cultures; assay type: cell-based; conditions: doses 25 times the estimated IC50; unlike tunicamycin
[14] = system: LLO synthesis in CHO cells; test: FACE analysis of LLOs in wild type CHO cells; assay type: cell-based; conditions: for effect on LLO synthesis: FACE
Summary of the method: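 Wild-type CHO cells were treated with test compound or tunicamycin. Lipid-linked oligosaccharides were analysed by fluorophore-assisted carbohydrate electrophoresis, with mature Glc3Man9 LLO as the size marker; n = 3.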

[15] = system: N-linked glycosylation in D54-ERLucT cells; test: D54-ERLucT cell based luciferase assay for inhibition of N-linked glycosylation; conditions: intact D54 ER-LucT cells in culture; maximum activation using 20 μM NGI-1; n=4
[16] = system: H3225; test: Proliferation assay, H3225; assay type: cell-based; conditions: H3225 (EGFR KD mutation), NGI-1
[17] = system: OST; assay type: biochemical; conditions: NGI-1 5 μM; streptolysin-O permeabilized CHO cells; QYT or NYT peptide
Summary of the method: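 CHO cells permeabilized with streptolysin-O, incubated with test compound and either control tripeptide Ac-Gln-Tyr-Thr-CONH2 or glycosylation acceptor Ac-Asn-Tyr-Thr-CONH2. Free glycans and cleaved N-linked glycans resolved by fluorophore-assisted carbohydrate electrophoresis; n=2 for each product.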

[18] = system: GRP78/BiP; test: ER stress response, GRP78/BiP protein expression; assay type: cell-based; conditions: PC9 and A549 cell lines, NGI-1
[19] = system: PC9 cells; test: Cell cycle distribution by flow cytometry, PC9; assay type: cell-based; conditions: PC9, NGI-1 24 h; control 65%; p<.01
Summary of the method: as §2

[20] = system: PC9 cells; test: Apoptosis assessment, PC9; assay type: cell-based
[21] = system: PC9 cells; test: MTT proliferation assay, PC9; assay type: cell-based
Summary of the method: as §4

[22] = system: HCC-827 cells; test: Cell cycle distribution by flow cytometry, HCC-827; assay type: cell-based; conditions: HCC-827, NGI-1 24 h; control 50%; p<.01
Summary of the method: as §2

[23] = system: FGFR1; test: FGFR phosphorylation western blot in H1581 and H2444; assay type: cell-based; conditions: H1581 and H2444 NSCLC cell lines, NGI-1
Summary of the method: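 H1581 and H2444 NSCLC cells were treated with test compound. Lysates were western blotted with anti-phospho-FGFR (Tyr653/654) at 1:3,000, and gel mobility was assessed.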

[24] = system: EGFR; test: EGFR localization by surface biotinylation and confocal microscopy; assay type: cell-based; conditions: H3255 cells, 10 μM NGI-1, 24 h; identical in HCC-827
[25] = system: p21; test: p21 protein western blot, PC9; assay type: cell-based; conditions: PC9, NGI-1
[26] = system: H1581 cells; test: Cell cycle distribution by flow cytometry, H1581; assay type: cell-based; conditions: H1581, NGI-1; control 55%; p<.05
Summary of the method: as §2

[27] = biological target: STT3A (Homo sapiens, UniProt P46977); test: 35S metabolic labeling of pSAP glycosylation; assay type: cell-based
Chain of STT3A (P46977 whole entry): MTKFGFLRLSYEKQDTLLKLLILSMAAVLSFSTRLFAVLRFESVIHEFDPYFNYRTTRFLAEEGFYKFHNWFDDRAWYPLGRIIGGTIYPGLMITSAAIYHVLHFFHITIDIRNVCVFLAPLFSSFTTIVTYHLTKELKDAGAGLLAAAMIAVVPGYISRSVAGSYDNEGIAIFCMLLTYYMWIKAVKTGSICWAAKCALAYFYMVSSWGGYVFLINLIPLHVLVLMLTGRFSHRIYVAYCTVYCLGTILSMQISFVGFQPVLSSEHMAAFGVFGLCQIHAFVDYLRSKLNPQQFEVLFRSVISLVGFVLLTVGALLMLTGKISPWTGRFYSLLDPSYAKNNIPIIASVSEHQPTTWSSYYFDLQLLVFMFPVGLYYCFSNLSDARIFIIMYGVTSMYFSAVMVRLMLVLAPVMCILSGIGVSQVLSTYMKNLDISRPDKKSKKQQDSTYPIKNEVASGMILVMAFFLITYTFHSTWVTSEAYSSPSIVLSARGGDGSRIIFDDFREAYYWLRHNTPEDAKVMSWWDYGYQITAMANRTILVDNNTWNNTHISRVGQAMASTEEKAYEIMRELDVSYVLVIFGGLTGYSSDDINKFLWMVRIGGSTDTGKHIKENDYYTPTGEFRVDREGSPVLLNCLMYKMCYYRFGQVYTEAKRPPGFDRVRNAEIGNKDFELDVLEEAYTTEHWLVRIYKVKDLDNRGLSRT
Summary of the method: as §3

[28] = system: H2444 cells; test: MTT proliferation assay, H2444; assay type: cell-based; conditions: H2444 (FGFR amplified, not FGFR1-dependent), 10μM NGI-1, 5 d
Summary of the method: as §4

[29] = system: A549 cells; test: Cell cycle distribution by flow cytometry, A549; assay type: cell-based; conditions: A549, NGI-1 24 h
Summary of the method: as §2

[30] = system: cyclin D1; test: Cyclin D1 mRNA and protein, A549; assay type: cell-based, human; conditions: A549, NGI-1
Summary of the method: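 Cyclin D1 mRNA: A549 and PC9 cells were treated with test compound, total RNA purified and reverse transcribed, and qPCR run with SYBR Green normalised to GAPDH. Cycling was 95°C 10 min, then 40 cycles of 95°C 30 s, 55°C 15 s, 72°C 30 s. Triplicate PCRs; n = 4; two-tailed t-tests. Protein was assessed by western blot, n = 3.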

[31] = system: Integrin B1 (ITB1); test: ITB1 glycosylation and localization; assay type: cell-based; conditions: 10μM NGI-1, 48 h; hypo-glycosylated ITB1 still at the cell surface
Summary of the method: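 H3255 cells were treated with 10 μM test compound for 48 h. Surface biotinylation: on ice, cells were labelled with 0.5 mg/ml Sulfo-NHS-SS-biotin in PBS for 60 min at 4°C, quenched with 100 mM glycine, lysed, and pulled down on streptavidin-agarose overnight at 4°C. Bound (surface) and unbound (intracellular) fractions were blotted on 7.5% SDS-PAGE. Confocal imaging used anti-β1-integrin at 1:500.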

[32] = HeLa cells, 10 μM, NGI-1 omitted during pulse labeling interval (20 minutes)

Compound: Cc1cnc(NC(=O)c2cc(S(=O)(=O)N(C)C)ccc2N2CCCC2)s1 [NGI-1]
- increased autofluorescence by flow cytometry [1]: 60.4% ± 7.5%
- hallmarks of senescence (autofluorescence, lipofuscin aggregates, morphology) [2]: none of these changes were detected
- cells in G1 [3]: 80%
- EGFR N-linked glycosylation (molecular weight on SDS-PAGE) [4]: blocked EGFR N-linked glycosylation
- phosphorylation of KD mutant EGFR (Y1173) [5]: blocked phosphorylation
- induction of apoptosis ([6]; A549, NGI-1 for 2 or 5 days): did not induce apoptosis
- reversibility of inhibition of site occupancy (STT3B specific sites) [7, 32]: reversible
- LLO transfer to STT3B dependent sites (SHBG) ([7]; dose response, HEK293 cells): completely blocks
- G1 arrest [8]: not in H2444 cells
- effect on proliferation ([9]; A549 (KRAS G12S), 10μM NGI-1, MTT over 5 days): continued to proliferate
- effect on proliferation [10]: blocked proliferation
- inhibition of pSAP N-linked glycosylation [11]: dose dependent inhibition
- effect on proliferation [12]: sensitive
- extent of N-linked glycosylation inhibition [13]: did not completely abolish all N-linked glycosylation
- effect on LLO synthesis [14]: did not impair LLO synthesis
- increase of Glc3Man9GlcNAc2 LLO ([14]; p <.01): 31%
- AC50 (equivalent to IC50), luciferase activity [15]: 1100 nM
- effect on proliferation [16]: sensitive
- production of OST products (free glycans and N-glycans) [17]: substantially reduce the production of both OST products
- ER stress response (GRP78/BiP protein expression) [18]: induced a similar ER stress response in both cell lines
- cells in G1 [19]: 90%
- induction of apoptosis ([20]; PC9, NGI-1 for 2 or 5 days): did not induce apoptosis
- reduction of cell proliferation ([21]; PC9, 10μM NGI-1, after 3 days, MTT, p <.001): more than 90%
- cells in G1 [22]: 75%
- FGFR1 phosphorylation (Y653/654) [23]: blocked FGFR1 phosphorylation
- EGFR trafficking / cellular localization [24]: blocks EGFR trafficking to the cell surface
- protein levels of p21 [25]: increase within 24 h
- cells in G1 [26]: 80%
- reversibility of inhibition of site occupancy (STT3A specific sites) [27, 32]: reversible
- glycosylation of STT3A dependent sites (pSAP) ([27]; dose response, HEK293 cells): less potent and incompletely blocks
- effect on proliferation [28]: NGI-1 insensitive
- cell cycle distribution [29]: did not significantly change
- cyclin D1 mRNA and protein levels [30]: not significantly affected
- ITB1 glycosylation [31]: significantly reduced ITB1 glycosylation

Compound: tunicamycin [reference compound]
- induction of apoptosis ([6]; A549, tunicamycin treatment): apoptosis was activated
- effect on proliferation ([9]; A549, 1μM tunicamycin, MTT over 5 days): immediately blocks proliferation
- effect on LLO synthesis [14]: blocked all LLO production
- induction of apoptosis ([20]; PC9, tunicamycin treatment): apoptosis was activated
- effect on proliferation ([21]; PC9, 1μM tunicamycin, MTT over 5 days): immediately blocks proliferation
